Source: ChEMBL document CHEMBL4266033, “Neolymphostin A Is a Covalent Phosphoinositide 3-Kinase (PI3K)/Mammalian Target of Rapamycin (mTOR) Dual Inhibitor That Employs an Unusual Electrophilic Vinylogous Ester” (J Med Chem, 2018)
Calls of active or inactive are those of the source. The calls are words filed in the database; no cut-off is given here.

Tests used:
[1] = biological target: Epidermal growth factor receptor (Homo sapiens) (UniProt P00533); assay: Inhibition of EGFR in human HeLa cells assessed as reduction in EGF-stimulated EGFR Y1068 phosphorylation at 100 nM preincubated for 10 mins followed by EGF stimulation measured after 5 mins by Western blot analysis; type: cell-based
How it was run: (§1)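 HeLa cells serum-starved overnight, pretreated with compound for 10 min, then stimulated with EGF at 10 ng mL-1 for 5 min. Lysis in boiling SDS sample buffer, protein quantified, equal protein boiled 5 min and run on SDS-PAGE. Transfer to PVDF, Western blot for EGFR/pEGFR (Tyr1068), AKT/pAKT (Ser473, Thr308), ERK1/2/pERK1/2 (Thr202/Tyr204) and GAPDH, with ECL detection.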

HeLa [2] = assay: Inhibition of PI3K in human HeLa cells assessed as reduction in EGF-stimulated AKT phosphorylation at S473 at 100 nM preincubated for 10 mins followed by EGF stimulation measured after 5 mins by Western blot analysis; type: cell-based; how it was run: as §1
HeLa [3] = assay: Inhibition of PI3K in human HeLa cells assessed as reduction in EGF-stimulated AKT phosphorylation at T308 at 100 nM preincubated for 10 mins followed by EGF stimulation measured after 5 mins by Western blot analysis; type: cell-based; how it was run: as §1
[4] = biological target: Epidermal growth factor receptor (Homo sapiens) (UniProt P00533); assay: Inhibition of EGFR in human HeLa cells assessed as reduction in EGF-stimulated ERK1/2 phosphorylation at T202/Y204 at 100 nM preincubated for 10 mins followed by EGF stimulation measured after 5 mins by Western blot analysis; type: cell-based; how it was run: as §1
[5] = Glutathione reactivity assessed as formation of (2S)-2-amino-5-((2R)-1-(carboxymethylamino)-3-(1-methoxy-3-oxo-3-(pyridin-2-yl)propylthio)-1-oxopropan-2-ylamino)-5-oxopentanoic acid in presence of pH 7.4 at 25 degC by NMR based method; type: physicochemical; conditions: gsh
[6] = Electrophilicity towards N-alpha-acetyl lysine in 100 mM pH 8.1 phosphate buffer assessed as (S)-2-acetamido-6-(3-oxo-3-(pyridin-2-yl)prop-1-enylamino)hexanoic acid formation using 10 fold excess N-alpha-acetyl lysine at 25 degC by NMR spectrscopy; type: physicochemical
How it was run: (§2)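 NMR kinetics of the model electrophile with and without Nα-acetyl lysine, set up as in the glutathione protocol. Phosphate-buffered D2O (100 mM) was at pH 8.1. Electrophile diluted from a 200 mM DMSO-d6 stock; lysine solution freshly prepared in the same buffer.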

[7] = Electrophilicity towards N-alpha-acetyl lysine in 100 mM pH 8.1 phosphate buffer assessed as 3-hydroxy-1-(pyridin-2-yl)prop-2-en-1-one formation using 10 fold excess N-alpha-acetyl lysine at 25 degC by NMR spectrscopy; type: physicochemical; how it was run: as §2
[8] = Glutathione reactivity assessed as formation of (2S)-2-amino-5-((2R)-1-(carboxymethylamino)-3-(1-methoxy-3-oxo-3-(pyridin-2-yl)propylthio)-1-oxopropan-2-ylamino)-5-oxopentanoic acid in presence of pH 7.4 at 37 degC by NMR based method; type: physicochemical; conditions: gsh
[9] = Electrophilicity towards N-alpha-acetyl lysine in 100 mM pH 7.4 phosphate buffer using 10 fold excess N-alpha-acetyl lysine at 25 degC by NMR spectrscopy; type: physicochemical
How it was run: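 Model electrophile with tenfold excess Nα-acetyl lysine in 100 mM phosphate buffer, pH 7.4, at 25 °C. Set up as in the glutathione NMR kinetics (1.0 mM electrophile from DMSO-d6 stock, buffered D2O).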

HeLa [10] = assay: Inhibition of PI3K in human HeLa cells assessed as reduction in EGF-stimulated AKT phosphorylation at T308 at 1 to 100 nM preincubated for 10 mins followed by EGF stimulation measured after 5 mins by Western blot analysis; type: cell-based
How it was run: (§3)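 HeLa cells were serum-starved overnight, pretreated with compound for 10 min, then stimulated with 10 ng mL-1 EGF for 5 min. Lysis was in boiling SDS sample buffer, with protein quantified at 660 nm. Equal protein was resolved by SDS-PAGE and Western blotted for pEGFR Tyr1068, pAKT Ser473/Thr308, and pERK1/2 Thr202/Tyr204 with total proteins and GAPDH, detected by ECL.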

HeLa [11] = assay: Inhibition of PI3K in human HeLa cells assessed as reduction in EGF-stimulated AKT phosphorylation at S473 at 1 to 100 nM preincubated for 10 mins followed by EGF stimulation measured after 5 mins by Western blot analysis; type: cell-based; how it was run: as §3

Epidermal growth factor receptor (Homo sapiens), sequence (P00533 whole entry): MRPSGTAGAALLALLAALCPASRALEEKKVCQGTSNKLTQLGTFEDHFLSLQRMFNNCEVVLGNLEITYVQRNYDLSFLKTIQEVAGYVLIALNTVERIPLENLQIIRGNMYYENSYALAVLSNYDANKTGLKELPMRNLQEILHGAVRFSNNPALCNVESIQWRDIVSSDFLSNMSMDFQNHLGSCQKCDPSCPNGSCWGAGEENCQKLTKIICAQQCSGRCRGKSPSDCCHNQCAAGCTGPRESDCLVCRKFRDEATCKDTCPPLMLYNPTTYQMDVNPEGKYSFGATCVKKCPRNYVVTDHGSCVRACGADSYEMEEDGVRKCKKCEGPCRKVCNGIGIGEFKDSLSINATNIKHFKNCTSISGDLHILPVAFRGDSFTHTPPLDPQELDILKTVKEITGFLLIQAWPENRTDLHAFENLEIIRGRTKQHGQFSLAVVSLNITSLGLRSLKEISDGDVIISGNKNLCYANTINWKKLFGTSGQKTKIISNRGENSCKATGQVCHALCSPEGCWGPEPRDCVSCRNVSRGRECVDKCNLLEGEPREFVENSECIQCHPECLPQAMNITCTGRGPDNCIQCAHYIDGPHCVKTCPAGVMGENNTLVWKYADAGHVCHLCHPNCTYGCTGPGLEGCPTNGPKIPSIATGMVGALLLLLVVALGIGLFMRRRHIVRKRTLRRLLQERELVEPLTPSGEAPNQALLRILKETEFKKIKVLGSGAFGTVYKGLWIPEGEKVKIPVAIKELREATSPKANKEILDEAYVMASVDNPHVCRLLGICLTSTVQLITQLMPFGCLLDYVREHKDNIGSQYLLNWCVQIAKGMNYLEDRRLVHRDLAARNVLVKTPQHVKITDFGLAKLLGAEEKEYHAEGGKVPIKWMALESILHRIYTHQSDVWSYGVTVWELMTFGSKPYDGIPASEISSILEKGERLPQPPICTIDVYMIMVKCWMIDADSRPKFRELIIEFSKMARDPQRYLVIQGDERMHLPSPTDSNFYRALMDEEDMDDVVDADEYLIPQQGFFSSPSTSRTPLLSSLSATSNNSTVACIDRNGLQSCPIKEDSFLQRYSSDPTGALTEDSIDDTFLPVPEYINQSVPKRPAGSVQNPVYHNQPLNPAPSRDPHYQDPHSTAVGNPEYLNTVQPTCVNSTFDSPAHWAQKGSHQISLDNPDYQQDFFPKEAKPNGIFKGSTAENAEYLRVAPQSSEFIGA

## COC[C@H]1OC(=O)c2coc3c2[C@@]1(C)C1=C(C3=O)[C@@H]2CCC(=O)[C@@]2(C)C[C@H]1OC(C)=O
[1]
  inhibition: inactive
HeLa [2]
  inhibition: Active
HeLa [3]
  inhibition: Active
[4]
  inhibition: inactive

## CO/C=C/C(=O)c1ccccn1
[5]
  t1/2: 13 min
[6]
  t1/2: 60 min
[7]
  t1/2: 1440 min
[8]
  t1/2: 5.4 min
[9]
  Activity: Not Active

## CC(C)C(=O)Nc1cc(N)c2c3c(cc(C(=O)CCO)nc13)C=N2
HeLa [10]
  inhibition: inactive
HeLa [11]
  inhibition: inactive
